This is an account of results in ChEMBL document CHEMBL1154609, “Synthesis and antibacterial activity of isothiazolyl oxazolidinones and analogous 3(2H)-isothiazolones” (Eur J Med Chem, 2010).

One assay deals with Pseudomonas aeruginosa. Nature of the assay: Antibacterial activity against Pseudomonas aeruginosa ATCC 9027 after 18 hrs by agar dilution method. Particulars: ATCC 9027, 18 h. (In general: Agar dilution tests growth on a series of plates holding different concentrations.)
The next assay has as its system Salmonella typhimurium. Kind of assay: Antibacterial activity against Salmonella Typhimurium ATCC 1639 after 18 hrs by agar dilution method. The assay is classed as functional, Salmonella enterica subsp. enterica serovar Typhimurium. Particulars: Salmonella enterica, ATCC 1639, 18 h. The procedure, abridged:
(§1)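 Agar dilution on Mueller Hinton agar; inoculum about 10^6 CFU/mL applied to plates with twofold serial dilutions of compound in distilled water, 0.01 to 100 μg/mL; 37 °C, 18 h. DMSO-supplemented medium at matching dilution run as solvent control. MIC = lowest concentration giving no visible growth on the plate.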

Assay [1] deals with Staphylococcus epidermidis. Kind of assay: Antibacterial activity against Staphylococcus epidermidis ATCC 12229 after 18 hrs by agar dilution method. The class given is functional. Particulars: ATCC 12229, 18 h. The procedure, abridged:
as §1

For assay [2], the system named is Staphylococcus aureus. Nature of the assay: Antibacterial activity against Staphylococcus aureus ATCC 29737 after 18 hrs by agar dilution method. The assay is classed as functional. Particulars: ATCC 29737, 18 h. The gist of the method:
as §1

In a further assay the test system is Escherichia coli. Kind of assay: Antibacterial activity against Escherichia coli ATCC 8739 after 18 hrs by agar dilution method. The class given is functional. Particulars: ATCC 8739, 18 h. The gist of the method:
as §1

Assay [3] can be described thus: Cytotoxicity against mouse NIH/3T3 cells after 24 hrs by MTT assay. The class given is cell-based. Particulars: NIH3T3, 24 h. The gist of the method:
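NIH/3T3 normal mouse fibroblasts exposed to compounds for 24 h; viability read by MTT colorimetric assay.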

Assay [4] has as its system Staphylococcus aureus. Nature of the assay: Antibacterial activity against methicillin-resistant Staphylococcus aureus isolate 2 after 18 hrs by agar dilution method. The class given is functional. Particulars: isolate 2, 18 h. The gist of the method:
(§2)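 Agar dilution on Mueller Hinton agar. Inoculum about 10^6 CFU/mL applied to plates holding two-fold serial dilutions of compound in distilled water, 0.01 to 100 μg/mL. Incubated 37 °C for 18 h. DMSO solvent control included. MIC taken as the lowest concentration giving no visible growth on the plate.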

In assay [5] the test system is Staphylococcus aureus. Nature of the assay: Antibacterial activity against methicillin-resistant Staphylococcus aureus isolate 1 after 18 hrs by agar dilution method. The class given is functional. Particulars: isolate 1, 18 h. The gist of the method:
as §2

≈ marks a conversion by molar mass, not a printed value.

For orientation: MIC means the lowest concentration found to suppress growth. High values mean weaker potency, low ones greater potency. Consider `O=C1OC(Cn2sccc2=O)CN1c1ccc(N2CCOCC2)c(F)c1` (centres undefined), for which the MIC came to 12.5 µg/mL (≈ 32.9 µM) against Pseudomonas aeruginosa; 12.5 µg/mL (≈ 32.9 µM) against Salmonella typhimurium; 12.5 µg/mL (≈ 32.9 µM) in assay [1]; 6 µg/mL (≈ 15.8 µM) against Staphylococcus aureus [2]; 25 µg/mL (≈ 65.9 µM) in the assay with Escherichia coli.
In the case of `O=c1cc(Cl)sn1-c1ccc(F)cc1`, the MIC against Pseudomonas aeruginosa stood at 12.5 µg/mL (≈ 54.4 µM); against Salmonella typhimurium, 6 µg/mL (≈ 26.1 µM); in assay [1], 3 µg/mL (≈ 13.1 µM); against Staphylococcus aureus [2], 3 µg/mL (≈ 13.1 µM); against Escherichia coli it was 6 µg/mL (≈ 26.1 µM).
As usually defined, the IC50 is the concentration that gives 50% inhibition. On to `O=C1OC(Cn2sccc2=O)CN1c1ccccc1` (centres undefined), for which the minimal inhibitory concentration (MIC) against Pseudomonas aeruginosa turned out to be 0.01 µg/mL (≈ 0.0362 µM); in the assay with Salmonella typhimurium it was 0.01 µg/mL (≈ 0.0362 µM); in assay [1] it was 0.75 µg/mL (≈ 2.71 µM); against Staphylococcus aureus [2], 0.75 µg/mL (≈ 2.71 µM); with Escherichia coli, 0.01 µg/mL (≈ 0.0362 µM); in the assay with Staphylococcus aureus [4] it was 10 µg/mL (≈ 36.2 µM). Further, in the assay with Staphylococcus aureus [5], the minimal inhibitory concentration (MIC) amounted to 6 µg/mL (≈ 21.7 µM). In assay [3], this compound came in with an IC50 of 162 µg/mL (≈ 586 µM).
Take `CC(=O)c1ccc(-n2sccc2=O)cc1`: the MIC (against Pseudomonas aeruginosa; against Salmonella typhimurium; in assay [1]; with Staphylococcus aureus [2]; against Escherichia coli) was 12.5 µg/mL (≈ 57 µM) each time.
Take `O=C1OC(Cn2sccc2=O)CN1c1ccc(F)cc1` (centres undefined): the MIC in the assay on Pseudomonas aeruginosa was determined as 0.75 µg/mL (≈ 2.55 µM); against Salmonella typhimurium, 0.75 µg/mL (≈ 2.55 µM); in assay [1], 1.5 µg/mL (≈ 5.1 µM); with Staphylococcus aureus [2], 0.75 µg/mL (≈ 2.55 µM); against Escherichia coli it was 0.75 µg/mL (≈ 2.55 µM); against Staphylococcus aureus [4], 12.5 µg/mL (≈ 42.5 µM). The compound also displayed a minimum inhibitory concentration (MIC) in the assay with Staphylococcus aureus [5] of 10 µg/mL (≈ 34 µM). Moreover, the midpoint of inhibition in assay [3], the IC50, lay at 174 µg/mL (≈ 591 µM).
With `COc1ccc(-n2sc(Cl)cc2=O)cc1`, the MIC is 0.01 µg/mL (≈ 0.0414 µM) with Pseudomonas aeruginosa; 1.5 µg/mL (≈ 6.21 µM) against Salmonella typhimurium; 0.25 µg/mL (≈ 1.03 µM) in assay [1]; 1.5 µg/mL (≈ 6.21 µM) with Staphylococcus aureus [2]; 1.5 µg/mL (≈ 6.21 µM) against Escherichia coli.
Consider `O=c1ccsn1-c1ccc(C(F)(F)F)cc1`, for which the MIC in the assay on Pseudomonas aeruginosa came to 25 µg/mL (≈ 102 µM); against Salmonella typhimurium it was 25 µg/mL (≈ 102 µM); in assay [1], 0.25 µg/mL (≈ 1.02 µM); in the assay with Staphylococcus aureus [2] it was 25 µg/mL (≈ 102 µM); in the assay on Escherichia coli, 25 µg/mL (≈ 102 µM).
Turning to `COc1ccc(N2CC(Cn3sccc3=O)OC2=O)cc1` (centres undefined), the MIC against Pseudomonas aeruginosa was 100 µg/mL (≈ 326 µM); in the assay with Salmonella typhimurium it was 100 µg/mL (≈ 326 µM); in assay [1], 50 µg/mL (≈ 163 µM); against Staphylococcus aureus [2], 50 µg/mL (≈ 163 µM); against Escherichia coli, 100 µg/mL (≈ 326 µM).
With `O=C1OC(Cn2sccc2=O)CN1c1ccc(Cl)cc1` (centres undefined), the MIC came out at 25 µg/mL (≈ 80.4 µM) against Pseudomonas aeruginosa; 12.5 µg/mL (≈ 40.2 µM) against Salmonella typhimurium; 1.5 µg/mL (≈ 4.83 µM) in assay [1]; 1.5 µg/mL (≈ 4.83 µM) with Staphylococcus aureus [2]; 12.5 µg/mL (≈ 40.2 µM) with Escherichia coli; 12.5 µg/mL (≈ 40.2 µM) in the assay with Staphylococcus aureus [4]. The MIC in the assay on Staphylococcus aureus [5] is 12.5 µg/mL (≈ 40.2 µM). In addition, the IC50 in assay [3] worked out at 194 µg/mL (≈ 624 µM).
Consider `COc1ccc(-n2sccc2=O)cc1`, for which the MIC with Pseudomonas aeruginosa stood at 25 µg/mL (≈ 121 µM); against Salmonella typhimurium it was 12.5 µg/mL (≈ 60.3 µM); in assay [1], 3 µg/mL (≈ 14.5 µM); in the assay on Staphylococcus aureus [2], 10 µg/mL (≈ 48.2 µM); in the assay with Escherichia coli, 25 µg/mL (≈ 121 µM).
Turning to `CC(=O)c1ccc(-n2sc(Cl)cc2=O)cc1`, the minimum inhibitory concentration (MIC) is 12.5 µg/mL (≈ 49.3 µM) in the assay with Pseudomonas aeruginosa; 25 µg/mL (≈ 98.5 µM) in the assay with Salmonella typhimurium; 12.5 µg/mL (≈ 49.3 µM) in assay [1]; 12.5 µg/mL (≈ 49.3 µM) in the assay on Staphylococcus aureus [2]; 12.5 µg/mL (≈ 49.3 µM) against Escherichia coli.
As for `Cc1ccc(-n2sc(Cl)cc2=O)cc1`, the MIC with Pseudomonas aeruginosa turned out to be 0.01 µg/mL (≈ 0.0443 µM); with Salmonella typhimurium, 5 µg/mL (≈ 22.2 µM); in assay [1], 0.5 µg/mL (≈ 2.22 µM); in the assay with Staphylococcus aureus [2], 5 µg/mL (≈ 22.2 µM); in the assay on Escherichia coli, 5 µg/mL (≈ 22.2 µM).
For the compound `Cc1ccc(N2CC(Cn3sccc3=O)OC2=O)cc1` (centres undefined), the MIC (against Pseudomonas aeruginosa; against Salmonella typhimurium; in assay [1]; with Staphylococcus aureus [2]; in the assay on Escherichia coli) was 25 µg/mL (≈ 86.1 µM) in each case.
In the case of `O=c1ccsn1-c1cccc(Cl)c1`, the MIC stood at 25 µg/mL (≈ 118 µM) with Pseudomonas aeruginosa; 25 µg/mL (≈ 118 µM) in the assay with Salmonella typhimurium; 12.5 µg/mL (≈ 59.1 µM) in assay [1]; 10 µg/mL (≈ 47.2 µM) against Staphylococcus aureus [2]; 25 µg/mL (≈ 118 µM) in the assay on Escherichia coli.
On to `O=c1ccsn1Cc1ccccc1`, for which the MIC worked out at 12.5 µg/mL (≈ 65.4 µM) in the assay with Pseudomonas aeruginosa; 12.5 µg/mL (≈ 65.4 µM) against Salmonella typhimurium; 6 µg/mL (≈ 31.4 µM) in assay [1]; 12.5 µg/mL (≈ 65.4 µM) in the assay on Staphylococcus aureus [2]; 12.5 µg/mL (≈ 65.4 µM) with Escherichia coli.
As for `O=c1cc(Cl)sn1Cc1ccccc1`, the MIC with Pseudomonas aeruginosa was found to be 25 µg/mL (≈ 111 µM); in the assay on Salmonella typhimurium, 12.5 µg/mL (≈ 55.4 µM); in assay [1] it was 0.5 µg/mL (≈ 2.22 µM); in the assay on Staphylococcus aureus [2], 0.5 µg/mL (≈ 2.22 µM); in the assay with Escherichia coli it was 0.5 µg/mL (≈ 2.22 µM).
On to `O=c1cc(Cl)sn1-c1cccc(Cl)c1`, for which the minimum inhibitory concentration (MIC) against Pseudomonas aeruginosa is 12.5 µg/mL (≈ 50.8 µM); in the assay on Salmonella typhimurium it was 12.5 µg/mL (≈ 50.8 µM); in assay [1] it was 10 µg/mL (≈ 40.6 µM); with Staphylococcus aureus [2] it was 6 µg/mL (≈ 24.4 µM); in the assay on Escherichia coli, 12.5 µg/mL (≈ 50.8 µM).
